# Measured values reported in PMC6759879 (Journal of the American Heart Association: Cardiovascular …, 2019).
# Columns and labels:
# [1] = target: Cx43 CT (amino acids 255–382) (Rattus norvegicus, UniProt P08050); assay: Surface plasmon resonance, immobilized biotin-peptides, Cx43 CT analyte; format: binding
# In short: (§1)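 Biotin-peptides are immobilized at equal RU on a streptavidin chip in HEPES/EDTA/NaCl/Tween‑20, pH 7.4. Analyte is Cx43 CT (wild type or KK/QQ) with GST removed by PreScission protease, injected at several concentrations in random order in 10 mmol/L HEPES, 100 mmol/L NaCl pH 7.4 at 30 μL/min. Regeneration: 50 mmol/L NaOH/1 mol/L NaCl. Biotin-reversed-sequence reference subtracted; mean of 3 runs.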
# [2] = system: Cx43 CT‐KK/QQ; assay: Surface plasmon resonance, immobilized biotin-peptides, Cx43 CT‐KK/QQ analyte; format: binding; conditions: analyte 0.5 to 15 μmol/L, reverse control peptide subtracted, mean of 3 runs
# In short: as §1
# [3] = system: PKCε phosphorylation of Cx43‐CT substrate at Ser368; assay: PKCε Cx43 CT S368 phosphorylation assay; format: biochemical; conditions: Western blot pS368/total Cx43; biotin-tagged peptides
# In short: (§2)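 PKCε (400 ng/mL, prediluted in HEPES/CHAPS/DTT buffer) is used with wild-type or KK/QQ Cx43‑CT (aa 255–382) substrate at 14 μg/mL, plus peptide. Incubated 12 min at 37°C, quenched in LDS, blotted for pS368, stripped, reprobed for total Cx43. % phosphorylation normalized to PKC+ no-peptide control.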
# [4] = system: Cx43 CT KK/QQ mutant substrate; assay: PKCε phosphorylation assay with Cx43 CT KK/QQ mutant substrate; format: biochemical; conditions: biotin‐αCT1 20 μmol/L
# In short: as §2
# [5] = system: ZO‐1 PDZ2; assay: Protein thermal shift assay, ZO‐1 PDZ2; format: binding; conditions: 500 μg/mL GST‐PDZ2, 25 to 100 μmol/L peptide, PBS pH 7.4, SYPRO Orange, N=6
# In short: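 Recombinant GST–PDZ2 (500 μg/mL) is mixed with 25–100 μmol/L peptide in PBS pH 7.4 with SYPRO Orange at 8× final. Melt runs from 25°C to 95°C in 0.05 °C/s steps on a real-time PCR instrument, ROX channel, no quencher. Tm is compared against unliganded protein. Six independent runs.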
# [6] = system: ZO‐1 PDZ2 domain; assay: EDC zero-length cross‐linking to GST ZO‐1 PDZ domains; format: binding; conditions: biotin‐tagged peptide at 5, 25 and 50 μmol/L, NeutrAvidin labeling
# In short: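 Direct coupling uses purified GST–ZO‑1 PDZ fusion protein from IPTG-induced BL21 at 50 μg/mL with biotinylated peptide in PBS pH 7.5. They react 1 h at room temperature before EDC is added. The mixture is boiled in LDS buffer, run on 18% SDS‑PAGE and blotted for GST or with NeutrAvidin‑HRP by chemiluminescence.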
# [7] = system: Cx43 CT; assay: EDC cross‐linking of kinase reaction mixtures, Cx43 CT; format: binding; conditions: peptide at 5, 10 and 25 μmol/L, streptavidin labeling
# In short: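 Kinase mixture as in the PKCε assay, but in 20 mmol/L MOPS pH 7.2 with 30 μg/mL Cx43 CT substrate and varied peptide, 15 min at 37°C. EDC added to 20 mmol/L final and left 1 h at room temperature. Stopped with LDS buffer and boiled 5 min. Run on 18% gels, then Coomassie-stained (bands excised for MS/MS) or blotted for biotin with HRP‑NeutrAvidin.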
# Chain of Cx43 CT (amino acids 255–382) (P08050 255-382): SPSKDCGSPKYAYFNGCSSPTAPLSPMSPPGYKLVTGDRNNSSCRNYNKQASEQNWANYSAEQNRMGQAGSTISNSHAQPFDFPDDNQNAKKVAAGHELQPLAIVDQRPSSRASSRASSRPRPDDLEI
Sequence,Cx43 CT KK/QQ mutant binding to immobilized biotin-peptide (SPR response) [2],Cx43 S368 phosphorylation versus PKCε+plus control (in words) [3],further results
RQPKIWFPNRRKPWKK RPRPAALAI [Peptide M1],minimal interaction,did not increase Cx43 S368 phosphorylation,"Cx43 CT binding to immobilized biotin-peptide (SPR response) ([1]; analyte 0.5 to 15 μmol/L, reverse control peptide subtracted, mean of 3 runs): loss of Cx43 CT binding competence; Phosphorylation of Cx43 CT KK/QQ mutant substrate [4]: Neither αCT1 nor M1 prompted an increase in phosphorylation"
RQPKIWFPNRRKPWKK RPRPDDLE [αCT1‐I],,significant increase in PKCε‐mediated phosphorylation of Cx43 CT,Interaction with ZO‐1 PDZ2 by EDC cross‐linking [6]: incompetent to interact with the ZO‐1 PDZ2 domain
RQPKIWFPNRRKPWKK LPAARIAPR [Peptide M4],,,Cross‐linking to Cx43 CT by EDC [7]: no evidence of cross‐linking

# The next lines start with results.
Cx43 CT KK/QQ mutant binding to immobilized biotin-peptide (SPR response) [2],Sequence,Cx43 S368 phosphorylation versus PKCε+plus control (in words) [3],further results
minimal interaction,RQPKIWFPNRRKPWKK RPRPDDLBI [Peptide M3],did not increase Cx43 S368 phosphorylation,SPR binding kinetics with Cx43 CT (in words) ([1]; inspection of SPR curves): higher initial on rate; Change of ZO‐1 PDZ2 melt temperature (Tm) [5]: evidence of significant interaction
minimal interaction,RQPKIWFPNRRKPWKK RPRPAALEI [Peptide M2],did not increase Cx43 S368 phosphorylation,
